Test [1] concerns Trichomonas vaginalis. The test is described as follows: Antitrichomonal activity against metronidazole-susceptible Trichomonas vaginalis clinical isolate by trypan blue staining-based cell counting. The test is classed as functional. Summed up:
(§1)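 Log-phase trophozoites (grown 1 day in TYM medium with 10% heat-inactivated FBS, pH 6.8, under partial anaerobiosis at 37°C) seeded at 5 X 10³/well. Compounds dissolved in DMSO and serially diluted in TYM from 100 to 0.78 μg/ml; vehicle wells had 0.05% DMSO. Plates incubated anaerobically at 37°C, with viability followed by trypan blue counting. MIC taken at 24 h as the lowest concentration leaving all trophozoites nonviable.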

Test [2] relates to Trichomonas vaginalis. Kind of test: Antitrichomonal activity against metronidazole-resistant Trichomonas vaginalis ATCC 50143 by trypan blue staining-based cell counting. The class given is functional. A digest of the protocol: as §1
For another test, the system named is HeLa. Kind of test: Cytotoxicity against human HeLa cells after 24 hrs by MTT assay. The class given is cell-based. A digest of the protocol: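 HeLa cells were kept in DMEM with 10% FBS at 37°C under 5% CO₂, then seeded at 5 X 10⁴/well and grown 24 h. Medium was replaced with compound dilutions starting at 1.0 mg/ml, with 0.05% DMSO in control wells, and cells were exposed for 24 h. MTT was then added, formazan was dissolved in DMSO, and OD was read at 540 nm.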

Test [3] relates to Trichomonas vaginalis. The test is described as follows: Ratio of MIC for metronidazole-resistant Trichomonas vaginalis ATCC 50143 to metronidazole-susceptible Trichomonas vaginalis clinical isolate. The class given is functional. A digest of the protocol:
(§2)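 Both T. vaginalis strains were grown in TYM medium (pH 6.8) with 10% heat-inactivated FBS, 2% vitamin mixture, penicillin and streptomycin, under partial anaerobiosis at 37°C. Log-phase trophozoites (5 X 10³/well) taken 1 day after subculture were exposed to twofold dilutions from 100 down to 0.78 μg/ml (from DMSO stocks), with 0.05% DMSO vehicle controls, anaerobically at 37°C. Viability was scored daily by trypan blue counting. MIC was the lowest concentration leaving all trophozoites nonviable at 24 h.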

Test [4] concerns Trichomonas vaginalis. Kind of test: Ratio of metronidazole MIC to compound MIC for metronidazole-resistant Trichomonas vaginalis ATCC 50143 by trypan blue staining-based cell counting. The class given is functional. Summed up:
as §2

Structures are written as SMILES. Converted amounts (≈) assume the structure as drawn.

`Cc1ncc([N+](=O)[O-])n1CCOc1ccc(C(=O)/C=C/c2c(Cl)cccc2Cl)cc1`: the MIC against Trichomonas vaginalis [1] turned out to be 6.25 µg/mL (≈ 14 µM); against Trichomonas vaginalis [2], 25 µg/mL (≈ 56 µM).

On to `Cc1ncc([N+](=O)[O-])n1CCOc1ccc(C(=O)/C=C/c2cccc(Cl)c2)cc1`, for which the MIC against Trichomonas vaginalis [1] was found to be 1.56 µg/mL (≈ 3.79 µM); in the test on Trichomonas vaginalis [2], 3.12 µg/mL (≈ 7.59 µM). The IC50 in the test with HeLa was > 1000 µg/mL. The results for the Ratio with Trichomonas vaginalis [3] and in the test with Trichomonas vaginalis [4] were 2 and 4, respectively.

Regarding `Cc1ncc([N+](=O)[O-])n1CCOc1ccc(C(=O)/C=C/c2ccccc2Br)cc1`, the minimum inhibitory concentration (MIC) in the test on Trichomonas vaginalis [1] turned out to be 3.12 µg/mL (≈ 6.85 µM); in the test with Trichomonas vaginalis [2], 6.25 µg/mL (≈ 13.7 µM).

Consider `Cc1ncc([N+](=O)[O-])n1CCOc1ccc(C(=O)/C=C/c2ccc(Cl)cc2)cc1`, for which the MIC against Trichomonas vaginalis [1] and with Trichomonas vaginalis [2] was 6.25 µg/mL (≈ 15.2 µM) each time.

In the case of `Cc1ncc([N+](=O)[O-])n1CCOc1ccc(C(=O)/C=C/c2ccccc2Cl)cc1`, the MIC in the test on Trichomonas vaginalis [1] is 3.12 µg/mL (≈ 7.59 µM); in the test on Trichomonas vaginalis [2] it was 12.5 µg/mL (≈ 30.4 µM).

As to `Cc1ncc([N+](=O)[O-])n1CCOc1ccc(C(=O)/C=C/c2ccccc2C(F)(F)F)cc1`, the minimal inhibitory concentration (MIC) with Trichomonas vaginalis [1] stood at 6.25 µg/mL (≈ 14 µM); in the test on Trichomonas vaginalis [2] it was 25 µg/mL (≈ 56.1 µM).

In the case of `Cc1ncc([N+](=O)[O-])n1CCOc1ccc(C(=O)/C=C/c2ccc(Br)cc2)cc1`, the MIC in the test with Trichomonas vaginalis [1] and against Trichomonas vaginalis [2] was 6.25 µg/mL (≈ 13.7 µM) throughout.

As to `Cc1ncc([N+](=O)[O-])n1CCOc1ccc(C(=O)/C=C/c2cccc3ccccc23)cc1`, the minimum inhibitory concentration (MIC) is 6.25 µg/mL (≈ 14.6 µM) against Trichomonas vaginalis [1] and 25 µg/mL (≈ 58.5 µM) against Trichomonas vaginalis [2].

Regarding `Cc1ncc([N+](=O)[O-])n1CCOc1ccc(C(=O)/C=C/c2cc(F)ccc2F)cc1`, the values for the MIC against Trichomonas vaginalis [1] and in the test with Trichomonas vaginalis [2] were 1.56 µg/mL (≈ 3.77 µM) and 6.25 µg/mL (≈ 15.1 µM), respectively. For the same compound, the Ratio in the test on Trichomonas vaginalis [3] is listed as 2.

For the compound `Cc1ncc([N+](=O)[O-])n1CCOc1ccc(C(=O)/C=C/c2ccc(F)cc2)cc1`, the results for the MIC with Trichomonas vaginalis [1] and against Trichomonas vaginalis [2] were 1.56 µg/mL (≈ 3.95 µM) and 6.25 µg/mL (≈ 15.8 µM), respectively. Moreover, the Ratio with Trichomonas vaginalis [3] is given as 2.

In the case of `COc1ccc(/C=C/C(=O)c2ccc(OCCn3c([N+](=O)[O-])cnc3C)cc2)cc1`, the minimum inhibitory concentration (MIC) in the test on Trichomonas vaginalis [1] was found to be 3.12 µg/mL (≈ 7.67 µM); in the test on Trichomonas vaginalis [2] it was 25 µg/mL (≈ 61.4 µM).

As to `Cc1ncc([N+](=O)[O-])n1CCOc1ccc(C(=O)/C=C/c2ccc(F)c(F)c2)cc1`, the minimal inhibitory concentration (MIC) came to 1.56 µg/mL (≈ 3.77 µM) against Trichomonas vaginalis [1] and 6.25 µg/mL (≈ 15.1 µM) in the test with Trichomonas vaginalis [2]. For the same compound, the Ratio in the test with Trichomonas vaginalis [3] was 2.

`COc1ccc(OC)c(/C=C/C(=O)c2ccc(OCCn3c([N+](=O)[O-])cnc3C)cc2)c1`: the minimal inhibitory concentration (MIC) against Trichomonas vaginalis [1] and against Trichomonas vaginalis [2] was 12.5 µg/mL (≈ 28.6 µM) in each case.

For `Cc1ncc([N+](=O)[O-])n1CCOc1ccc(C(=O)/C=C/c2cc(F)cc(F)c2)cc1`, the MIC with Trichomonas vaginalis [1] is 1.56 µg/mL (≈ 3.77 µM); with Trichomonas vaginalis [2] it was 3.12 µg/mL (≈ 7.56 µM). Also, the 50% inhibitory concentration (IC50) in the test on HeLa was > 1000 µg/mL. Moreover, the Ratio with Trichomonas vaginalis [3] worked out at 2; in the test with Trichomonas vaginalis [4] it was 4.

`Cc1ncc([N+](=O)[O-])n1CCOc1ccc(C(=O)/C=C/c2ccc(Cl)cc2Cl)cc1`: the results for the MIC against Trichomonas vaginalis [1] and against Trichomonas vaginalis [2] were 6.25 µg/mL (≈ 14 µM) and 12.5 µg/mL (≈ 28 µM), respectively.

As for `Cc1ncc([N+](=O)[O-])n1CCOc1ccc(C(=O)/C=C/c2ccc(C(F)(F)F)cc2)cc1`, the minimal inhibitory concentration (MIC) against Trichomonas vaginalis [1] was 3.12 µg/mL (≈ 7.02 µM); against Trichomonas vaginalis [2] it was 25 µg/mL (≈ 56.1 µM).

Turning to `Cc1ncc([N+](=O)[O-])n1CCOc1ccc(C(=O)/C=C/c2ccc([N+](=O)[O-])cc2)cc1`, the values for the minimal inhibitory concentration (MIC) with Trichomonas vaginalis [1] and in the test with Trichomonas vaginalis [2] were 1.56 µg/mL (≈ 3.69 µM) and 6.25 µg/mL (≈ 14.8 µM), respectively. Also, the Ratio with Trichomonas vaginalis [3] and with Trichomonas vaginalis [4] was 2 throughout.

In the case of `Cc1ncc([N+](=O)[O-])n1CCO` [METRONIDAZOLE], the results for the MIC with Trichomonas vaginalis [1] and against Trichomonas vaginalis [2] were 1.56 µg/mL (≈ 9.11 µM) and 12.5 µg/mL (≈ 73 µM), respectively. For the same compound, the IC50 in the test with HeLa is > 1000 µg/mL. The Ratio in the test on Trichomonas vaginalis [3] amounted to 8.

With `Cc1ncc([N+](=O)[O-])n1CCOc1ccc(C(=O)/C=C/c2cccc(F)c2)cc1`, the minimum inhibitory concentration (MIC) with Trichomonas vaginalis [1] was found to be 25 µg/mL (≈ 63.2 µM); in the test on Trichomonas vaginalis [2], 100 µg/mL (≈ 253 µM).

For the compound `Cc1ccc(/C=C/C(=O)c2ccc(OCCn3c([N+](=O)[O-])cnc3C)cc2)cc1C`, the minimal inhibitory concentration (MIC) was 6.25 µg/mL (≈ 15.4 µM) against Trichomonas vaginalis [1] and 12.5 µg/mL (≈ 30.8 µM) against Trichomonas vaginalis [2].

Turning to `COc1ccc(/C=C/C(=O)c2ccc(OCCn3c([N+](=O)[O-])cnc3C)cc2)cc1OC`, the figures for the minimum inhibitory concentration (MIC) against Trichomonas vaginalis [1] and in the test on Trichomonas vaginalis [2] were 1.56 µg/mL (≈ 3.57 µM) and 12.5 µg/mL (≈ 28.6 µM), respectively. In addition, the Ratio in the test on Trichomonas vaginalis [3] was determined as 8.

`Cc1ncc([N+](=O)[O-])n1CCOc1ccc(C(=O)/C=C/c2ccccc2)cc1`: the MIC against Trichomonas vaginalis [1] is 1.56 µg/mL (≈ 4.13 µM); in the test on Trichomonas vaginalis [2], 50 µg/mL (≈ 132 µM). Also, in the test on Trichomonas vaginalis [3], the Ratio is 4.

As for `Cc1ncc([N+](=O)[O-])n1CCOc1ccc(C(=O)/C=C/c2cccc(Br)c2)cc1`, the minimal inhibitory concentration (MIC) in the test with Trichomonas vaginalis [1] and against Trichomonas vaginalis [2] was 3.12 µg/mL (≈ 6.85 µM) throughout. For the same compound, in the test with Trichomonas vaginalis [4], the Ratio amounted to 4.

(Values after ChEMBL document CHEMBL3232761, “Novel metronidazole-chalcone conjugates with potential to counter drug resistance in Trichomonas vaginalis” (Eur J Med Chem, 2014).)
